Measurements as given in ChEMBL document CHEMBL1148485, “Synthesis and biological evaluation of new selective cytotoxic cyclolignans derived from podophyllotoxin” (J Med Chem, 2004).

Legend:
[1] = test system: HeLa; assay: Effect on cell cycle evaluated as proportion of cells in sub-G1 phase (apoptic cells) of the cell cycle at 10E-6 M for 24 hr in HeLa cells; format: functional, Homo sapiens
How it was run: (§1)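 HeLa cells were grown in DMEM with 10% heat-inactivated FCS and 2 mM L-glutamine at 37 °C in 5% CO2. They were exposed to 10^-6 to 10^-8 M for 24, 48 or 72 h. Then (3-5)×10^5 cells were fixed overnight in 70% ethanol at 4 °C, PBS-washed, and given 1 mg/mL RNase A plus 20 µg/mL propidium iodide for 1 h at room temperature. DNA content was read by flow cytometry. Sub-G1 (hypodiploid) % counted as apoptotic. Untreated controls were run in parallel. Representative of three independent experiments.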

[2] = test system: HeLa; assay: Effect on cell cycle evaluated as proportion of cells in G0/G1 phase of the cell cycle at 10E-7 M for 72 hr in HeLa cells; format: functional, Homo sapiens; how it was run: as §1
[3] = test system: HeLa; assay: Effect on cell cycle evaluated as proportion of cells in G0/G1 phase of the cell cycle at 10E-7 M for 24 hr in HeLa cells; format: functional, Homo sapiens; how it was run: as §1
[4] = test system: HeLa; assay: Effect on cell cycle evaluated as proportion of cells in G0/G1 phase of the cell cycle at 10E-6 M for 72 hr in HeLa cells; format: functional, Homo sapiens; how it was run: as §1
[5] = test system: HeLa; assay: Effect on cell cycle evaluated as proportion of cells in S phase of the cell cycle at 10E-8 M for 72 hr in HeLa cells; format: functional, Homo sapiens; how it was run: as §1
[6] = test system: HeLa; assay: Effect on cell cycle evaluated as proportion of cells in G0/G1 phase of the cell cycle at 10E-8 M for 72 hr in HeLa cells; format: functional, Homo sapiens; how it was run: as §1
[7] = test system: HeLa; assay: Effect on cell cycle evaluated as proportion of cells in G2/M phase of the cell cycle at 10E-8 M for 24 hr in HeLa cells; format: functional, Homo sapiens; how it was run: as §1
[8] = test system: HeLa; assay: Effect on cell cycle evaluated as proportion of cells in G2/M phase of the cell cycle at 10E-8 M for 48 hr in HeLa cells; format: functional, Homo sapiens; how it was run: as §1
[9] = test system: HeLa; assay: Effect on cell cycle evaluated as proportion of cells in sub-G1 phase (apoptic cells)of the cell cycle at 10E-8 M for 48 hr in HeLa cells; format: functional, Homo sapiens; how it was run: as §1
[10] = test system: HeLa; assay: Effect on cell cycle evaluated as proportion of cells in S phase of the cell cycle at 10E-8 M for 24 hr in HeLa cells; format: functional, Homo sapiens; how it was run: as §1
[11] = test system: HeLa; assay: Effect on cell cycle evaluated as proportion of cells in G0/G1 phase of the cell cycle at 10E-8 M for 48 hr in HeLa cells; format: functional, Homo sapiens; how it was run: as §1
[12] = test system: HeLa; assay: Effect on cell cycle evaluated as proportion of cells in sub-G1 phase of the cell cycle at 10E-7 M for 48 hr in HeLa cells; format: functional, Homo sapiens; how it was run: as §1
[13] = test system: HeLa; assay: Effect on cell cycle evaluated as proportion of cells in S phase of the cell cycle at 10E-7 M for 72 hr in HeLa cells; format: functional, Homo sapiens; how it was run: as §1
[14] = test system: HeLa; assay: Effect on cell cycle evaluated as proportion of cells in S phase of the cell cycle at 10E-7 M for 24 hr in HeLa cells; format: functional, Homo sapiens; how it was run: as §1
[15] = test system: HeLa; assay: Effect on cell cycle evaluated as proportion of cells in sub-G1 (apoptic cells) phase of the cell cycle at 10E-6 M for 72 hr in HeLa cells; format: functional, Homo sapiens; how it was run: as §1
[16] = test system: HeLa; assay: Effect on cell cycle evaluated as proportion of cells in G2/M phase of the cell cycle at 10E-7 M for 48 hr in HeLa cells; format: functional, Homo sapiens; how it was run: as §1
[17] = test system: HeLa; assay: Effect on cell cycle evaluated as proportion of cells in G2/M phase of the cell cycle at 10E-6 M for 72 hr in HeLa cells; format: functional, Homo sapiens; how it was run: as §1
[18] = test system: HeLa; assay: Effect on cell cycle evaluated as proportion of cells in sub-G1 phase(apoptic cells) of the cell cycle at 10E-8 M for 72 hr in HeLa cells; format: functional, Homo sapiens; how it was run: as §1
[19] = test system: HeLa; assay: Effect on cell cycle evaluated as proportion of cells in G0/G1 phase of the cell cycle at 10E-8 M for 24 hr in HeLa cells; format: functional, Homo sapiens; how it was run: as §1
[20] = test system: HeLa; assay: Effect on cell cycle evaluated as proportion of cells in S phase of the cell cycle at 10E-7 M for 48 hr in HeLa cells; format: functional, Homo sapiens; how it was run: as §1
[21] = test system: HeLa; assay: Effect on cell cycle evaluated as proportion of cells in G0/G1 phase of the cell cycle at 10E-7 M for 48 hr in HeLa cells; format: functional, Homo sapiens; how it was run: as §1
[22] = test system: HeLa; assay: Effect on cell cycle evaluated as proportion of cells in sub-G1 phase (apoptic cells) of the cell cycle at 10E-7 M for 24 hr in HeLa cells; format: functional, Homo sapiens; how it was run: as §1
[23] = test system: HeLa; assay: Effect on cell cycle evaluated as proportion of cells in G2/M phase of the cell cycle at 10E-7 M for 24 hr in HeLa cells; format: functional, Homo sapiens; how it was run: as §1
[24] = test system: HeLa; assay: Effect on cell cycle evaluated as proportion of cells in S phase of the cell cycle at 10E-6 M for 24 hr in HeLa cells; format: functional, Homo sapiens; how it was run: as §1
[25] = test system: HeLa; assay: Effect on cell cycle evaluated as proportion of cells in G0/G1 phase of the cell cycle at 10E-6 M for 48 hr in HeLa cells; format: functional, Homo sapiens; how it was run: as §1
[26] = Selectivity index is the ratio of IC50 of P-388 cell line to that of HT-29; format: functional
[27] = test system: HeLa; assay: Effect on cell cycle evaluated as proportion of cells in S phase of the cell cycle at 10E-6 M for 72 hr in HeLa cells; format: functional, Homo sapiens; how it was run: as §1
[28] = test system: HeLa; assay: Effect on cell cycle evaluated as proportion of cells in G2/M phase of the cell cycle at 10E-6 M for 24 hr in HeLa cells; format: functional, Homo sapiens; how it was run: as §1
[29] = test system: HeLa; assay: Effect on cell cycle evaluated as proportion of cells in G0/G1 phase of the cell cycle at 10E-6 M for 24 hr in HeLa cells; format: functional, Homo sapiens; how it was run: as §1
[30] = test system: HeLa; assay: Effect on cell cycle evaluated as proportion of cells in S phase of the cell cycleG2/M at 10E-8 M for 72 hr in HeLa cells; format: functional, Homo sapiens; how it was run: as §1
[31] = test system: HeLa; assay: Effect on cell cycle evaluated as proportion of cells in G2/M phase of the cell cycle at 10E-7 M for 72 hr in HeLa cells; format: functional, Homo sapiens; how it was run: as §1
[32] = test system: HeLa; assay: Effect on cell cycle evaluated as proportion of cells in sub-G1 (apoptic cells) phase of the cell cycle at 10E-7 M for 72 hr in HeLa cells; format: functional, Homo sapiens; how it was run: as §1
[33] = test system: HeLa; assay: Effect on cell cycle evaluated as proportion of cells in S phase of the cell cycle at 10E-8 M for 48 hr in HeLa cells; format: functional, Homo sapiens; how it was run: as §1
[34] = test system: HeLa; assay: Effect on cell cycle evaluated as proportion of cells in sub-G1 phase (apoptic cells )of the cell cycle at 10E-8 M for 24 hr in HeLa cells; format: functional, Homo sapiens; how it was run: as §1
[35] = test system: HT-29; assay: In vitro cytotoxicity against HT-29 (human colon carcinoma) cell line.; format: functional, cell-based; conditions: Homo sapiens, HT-29
[36] = test system: HeLa; assay: Effect on cell cycle evaluated as proportion of cells in sub-G1 (apoptic cells) phase of the cell cycle at 10E-6 M for 48 hr in HeLa cells; format: functional, Homo sapiens; how it was run: as §1
[37] = test system: HeLa; assay: Effect on cell cycle evaluated as proportion of cells in S phase of the cell cycle at 10E-6 M for 48 hr in HeLa cells; format: functional, Homo sapiens; how it was run: as §1
[38] = test system: HeLa; assay: Effect on cell cycle evaluated as proportion of cells in G2/M phase of the cell cycle at 10E-6 M for 48 hr in HeLa cells; format: functional, Homo sapiens; how it was run: as §1

SMILES: COc1cc([C@@H]2c3cc4c(cc3[C@H](O)[C@H]3COC(=O)[C@H]23)OCO4)cc(OC)c1OC [PODOFILOX]
- Activity [1]: 1.5%
- Activity [2]: 9.2%
- Activity [3]: 2.2%
- Activity [4]: 7.1%
- Activity [5]: 4.1%
- Activity [6]: 13.9%
- Activity [7]: 71.7%
- Activity [8]: 5.8%
- Activity [9]: 68.4%
- Activity [10]: 4.3%
- Activity [11]: 16.1%
- Activity [12]: 59%
- Activity [13]: 2.5%
- Activity [14]: 4.5%
- Activity [15]: 89.3%
- Activity [16]: 19.5%
- Activity [17]: 0.2%
- Activity [18]: 81.8%
- Activity [19]: 22.6%
- Activity [20]: 10.5%
- Activity [21]: 11%
- Activity [22]: 1.6%
- Activity [23]: 91.7%
- Activity [24]: 4.2%
- Activity [25]: 9.7%
- Selectivity index [26]: 0.5
- Activity [27]: 3.4%
- Activity [28]: 92.1%
- Activity [29]: 2.2%
- Activity [30]: 0.2%
- Activity [31]: 0.2%
- Activity [32]: 88.1%
- Activity [33]: 9.7%
- Activity [34]: 1.4%
- IC50 [35]: 24 nM
- Activity [36]: 62.3%
- Activity [37]: 10%
- Activity [38]: 18%
